From ChEMBL document CHEMBL4270526, “A novel NAE/UAE dual inhibitor LP0040 blocks neddylation and ubiquitination leading to growth inhibition and apoptosis of cancer cells” (Eur J Med Chem, 2018)
Active and inactive are the calls of the source. The rule behind the calls is not given here.

What was measured:
AGS [1] = test: Induction of apoptosis in human AGS cells assessed as live cells at 10 uM after 36 hrs by Annexin-V-FITC/propidium iodide staining based flow cytometry (reference value: 92.84%); format: functional
AGS [2] = test: Synergistic antiproliferative activity against human AGS cells assessed as combination index constant at 1.5 uM after 48 hrs in presence of 5 nM BTZ by CCK8 assay; format: functional
In short: (§1)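 AGS cells at 6×10^3/well attached for 12 h, then exposed for 48 h to compound, bortezomib, or both at set concentrations. CCK-8 added for 4 h, then OD read at 450 nm. Inhibition rates E used for q = E(combo)/(E1+E2−E1×E2). Triplicate experiments.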

AGS [3] = test: Synergistic antiproliferative activity against human AGS cells assessed as combination index constant at 1.5 uM after 48 hrs in presence of 7.5 nM BTZ by CCK8 assay; format: functional; in short: as §1
[4] = Antiproliferative activity against human LO2 cells after 48 hrs by CCK8 assay; format: cell-based, L02; conditions: read-out: LC50
[5] = target: T1, NEDD8 activating enzyme (Homo sapiens) (UniProt Q8TBC4+Q13564); test: Inhibition of NAE-mediated CRL neddylation in human AGS cells assessed as increase in CDT1 level up to 10 uM after 24 hrs by Western blot analysis; format: cell-based
In short: (§2)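 AGS cells given 2, 4, 6, 8 or 10 μM compound or 0.1% DMSO for 24 h, washed in ice-cold PBS and lysed in RIPA on ice. Equal protein loads run by SDS-PAGE: non-reducing for NEDD8/SUMO/Ub conjugates, reducing for p27, NRF2, CDT1 and cleaved caspase-3. Blotted to PVDF with primary antibody overnight at 4 °C and HRP secondary, ECL detection, densitometry. Three repeats.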

[6] = target: cAMP-dependent protein kinase catalytic subunit alpha (Homo sapiens) (UniProt P17612); test: Inhibition of PKAalpha (unknown origin) at 30 uM relative to control
[7] = target: SUMO-activating enzyme (Homo sapiens) (UniProt Q9UBE0+Q9UBT2); test: Inhibition of SAE in human AGS cells assessed as reduction in […]-SUMO conjugation level at 2 to 10 uM after 24 hrs by Western blot analysis; format: cell-based; in short: as §2
AGS [8] = test: Synergistic antiproliferative activity against human AGS cells assessed as combination index constant at 1.25 uM after 48 hrs in presence of 5 nM BTZ by CCK8 assay; format: functional; in short: as §1
AGS [9] = test: Induction of apoptosis in human AGS cells assessed as early apoptotic cells at 10 uM after 36 hrs by Annexin-V-FITC/propidium iodide staining based flow cytometry (reference value: 4.44%); format: functional
[10] = target: Protein kinase C alpha type (Homo sapiens) (UniProt P17252); test: Inhibition of PKCalpha (unknown origin) at 30 uM relative to control
AGS [11] = test: Induction of apoptosis in human AGS cells assessed as late apoptotic cells at 8 uM after 36 hrs by Annexin-V-FITC/propidium iodide staining based flow cytometry (reference value: 1.71%); format: functional
[12] = target: Cyclin-dependent kinase 2/cyclin E1 (Homo sapiens) (UniProt P24864+P24941); test: Inhibition of CDK2/cyclin E (unknown origin) at 30 uM relative to control; format: protein-complex assay
AGS [13] = test: Induction of apoptosis in human AGS cells assessed as necrotic cells at 10 uM after 36 hrs by Annexin-V-FITC/propidium iodide staining based flow cytometry (reference value: 1.01%); format: functional
[14] = target: Serine/threonine-protein kinase Chk1 (Homo sapiens) (UniProt O14757); test: Inhibition of CHK1 (unknown origin) at 30 uM relative to control
[15] = Selectivity index, ratio of IC50 for HEK293T cells to IC50 for human AGS cells; format: toxicity; conditions: HEK293T cells versus AGS cells, read-out: Ratio IC50
AGS [16] = test: Induction of apoptosis in human AGS cells assessed as late apoptotic cells at 4 uM after 36 hrs by Annexin-V-FITC/propidium iodide staining based flow cytometry (reference value: 1.71%); format: functional
AGS [17] = test: Induction of apoptosis in human AGS cells assessed as late apoptotic cells at 10 uM after 36 hrs by Annexin-V-FITC/propidium iodide staining based flow cytometry (reference value: 1.71%); format: functional
[18] = target: T1, NEDD8 activating enzyme (Homo sapiens); test: Inhibition of recombinant human NAE assessed as reduction in Ubc12-NEDD8 conjugation level pretreated for 10 mins followed by Mg2+ and ATP addition measured after 60 mins by Western blot analysis; format: protein-complex assay
In short: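 Cell-free assay with recombinant human NAE 2.5 µM, NEDD8 250 µM and E2 Ubc12 50 µM (stock concentrations) plus inhibitor, preincubated 10 min at 37 °C. Reaction started with 10 mM Mg2+/ATP (stock), run 60 min at 37 °C, quenched with EDTA. Non-reducing 15% SDS-PAGE, Ubc12-NEDD8 thioester detected by western blot. No-ATP negative control.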

[19] = Antiproliferative activity against HUVEC after 48 hrs by CCK8 assay; format: cell-based; conditions: human, read-out: LC50
AGS [20] = test: Induction of apoptosis in human AGS cells assessed as necrotic cells at 8 uM after 36 hrs by Annexin-V-FITC/propidium iodide staining based flow cytometry (reference value: 1.01%); format: functional
AGS [21] = test: Induction of apoptosis in human AGS cells assessed as early apoptotic cells at 6 uM after 36 hrs by Annexin-V-FITC/propidium iodide staining based flow cytometry (reference value: 4.44%); format: functional
AGS [22] = test: Induction of apoptosis in human AGS cells assessed as necrotic cells at 6 uM after 36 hrs by Annexin-V-FITC/propidium iodide staining based flow cytometry (reference value: 1.01%); format: functional
AGS [23] = test: Antiproliferative activity against human AGS cells after 48 hrs by CCK8 assay; format: functional, cell-based
In short: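 Cells seeded at 6 × 10^3 cells/well and left 12 h at 37 °C, 5% CO2. Medium then replaced with serial compound dilutions, bortezomib as positive control. After 48 h, CCK-8 added for 4 h and absorbance read at 450 nm. Three repeats; IC50 from normalized nonlinear regression of inhibition curves.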

AGS [24] = test: Cell cycle arrest in human AGS cells assessed as accumulation at sub-G1 phase at 4 uM after 24 hrs by propidium iodide staining based flow cytometry; format: functional
In short: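 AGS cells seeded at 1 × 10^5/well and attached 24 h at 37 °C, 5% CO2. Exposed to 4 μM compound for varying times, then fixed in 70% ethanol at −20 °C overnight. Stained with PI/RNase buffer 15–20 min in the dark; 20000 cells per sample read by flow cytometry (488 nm excitation, FL-3 630 nm). Three repeats.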

AGS [25] = test: Induction of apoptosis in human AGS cells assessed as live cells at 8 uM after 36 hrs by Annexin-V-FITC/propidium iodide staining based flow cytometry (reference value: 92.84%); format: functional
[26] = target: Aurora kinase A (Homo sapiens) (UniProt O14965); test: Inhibition of AurA (unknown origin) at 30 uM relative to control
AGS [27] = test: Induction of apoptosis in human AGS cells assessed as necrotic cells at 4 uM after 36 hrs by Annexin-V-FITC/propidium iodide staining based flow cytometry (reference value: 1.01%); format: functional
AGS [28] = test: Induction of apoptosis in human AGS cells assessed as live cells at 6 uM after 36 hrs by Annexin-V-FITC/propidium iodide staining based flow cytometry (reference value: 92.84%); format: functional

Sequence of Aurora kinase A (Homo sapiens) (O14965 whole entry): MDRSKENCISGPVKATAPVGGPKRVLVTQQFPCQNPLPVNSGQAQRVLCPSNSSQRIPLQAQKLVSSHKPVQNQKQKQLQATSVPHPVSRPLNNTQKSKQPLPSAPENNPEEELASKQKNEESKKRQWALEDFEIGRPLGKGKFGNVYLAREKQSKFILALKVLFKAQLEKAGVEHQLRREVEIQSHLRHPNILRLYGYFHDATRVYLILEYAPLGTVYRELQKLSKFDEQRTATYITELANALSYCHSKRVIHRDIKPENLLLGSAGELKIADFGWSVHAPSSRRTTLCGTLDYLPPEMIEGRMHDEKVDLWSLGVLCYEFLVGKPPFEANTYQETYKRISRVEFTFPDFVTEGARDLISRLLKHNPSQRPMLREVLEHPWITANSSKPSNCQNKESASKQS
Sequence of Serine/threonine-protein kinase Chk1 (Homo sapiens) (O14757 whole entry): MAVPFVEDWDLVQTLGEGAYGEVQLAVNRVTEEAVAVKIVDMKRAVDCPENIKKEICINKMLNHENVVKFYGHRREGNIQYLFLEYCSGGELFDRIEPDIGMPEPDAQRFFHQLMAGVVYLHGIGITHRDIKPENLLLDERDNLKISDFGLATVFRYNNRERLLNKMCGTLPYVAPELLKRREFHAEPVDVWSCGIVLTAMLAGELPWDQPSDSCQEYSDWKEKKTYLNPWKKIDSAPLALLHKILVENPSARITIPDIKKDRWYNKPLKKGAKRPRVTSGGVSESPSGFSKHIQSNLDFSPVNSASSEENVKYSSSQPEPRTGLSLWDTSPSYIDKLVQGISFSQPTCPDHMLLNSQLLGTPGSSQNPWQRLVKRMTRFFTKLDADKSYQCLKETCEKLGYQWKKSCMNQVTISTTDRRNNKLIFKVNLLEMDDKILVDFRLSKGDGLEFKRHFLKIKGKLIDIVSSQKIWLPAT

O=c1cc(-c2ccc(-c3ccccc3)cc2)c2ccc(N3CCC(NCCc4ccccc4)CC3)cc2o1
Activity (AGS [1]): 7.4% | CI (AGS [2]): 1.15 | CI (AGS [3]): 1.05 | CC50 at 48 h [4]: 13.5 µM | inhibition [5]: Active | inhibition [6]: 5.17% | inhibition [7]: inactive | CI (AGS [8]): 4.34 | Activity (AGS [9]): 38.71% | inhibition [10]: 11.5% | Activity (AGS [11]): 35.01% | inhibition [12]: 4.57% | Activity (AGS [13]): 9.14% | inhibition [14]: 1.01% | selectivity ratio [15]: 14 to 18 | Activity (AGS [16]): 10.51% | Activity (AGS [17]): 44.73% | inhibition [18]: Dose-dependent effect | CC50 at 48 h [19]: 10.7 µM | Activity (AGS [20]): 4.71% | Activity (AGS [21]): 45.91% | Activity (AGS [22]): 3.33% | IC50 (AGS [23]): 0.76 µM | Activity (AGS [24]): Active | Activity (AGS [25]): 9.88% | inhibition [26]: 6.03% | Activity (AGS [27]): 1.03% | Activity (AGS [28]): 14.99%
